Where two headings read alike, the source gives them in different places.
Key:
[1] = tested on: Jurkat cells (human T-cell leukemia); experiment: In vitro antiproliferative activity; type: cell-based; details: 72 h, read-out: IC50 Jurkat
Method in brief: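 Cells grown in RPMI-1640; 8 × 10^3 cells per well, pre-incubated 18 h at 37 °C, 5% CO2. Medium replaced with fresh medium containing test compound at several concentrations (from 10 mM DMSO stocks; DMSO ≤0.25% final), 72 h at 37 °C.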

[2] = tested on: BNL 1ME A.7R.1 hepatocellular carcinoma tumors; experiment: In vivo antitumor activity, syngeneic hepatocellular carcinoma model; details: Balb/c mice; for tumor growth inhibition vs control (significance): 5 mg/kg intraperitoneally daily
Method in brief: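 Male Balb/c mice, 8 weeks old, injected subcutaneously in the dorsal region with 10^7 BNL 1ME A.7R.1 cells in 200 μL sterile PBS. At about 100 mm3, mice were randomized into four groups of 5. Tumors measured by caliper daily for 7 days; V = AB2/2.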

[3] = tested on: panel of seven human cancer cell lines; experiment: Antiproliferative activity over the panel of seven human cancer cell lines; type: cell-based
Method in brief: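 Jurkat, RS4;11 and HL-60 cells grown in RPMI-1640; MCF-7, A549, HeLa and HT-29 cells in DMEM; both media with 10% FBS plus penicillin/streptomycin. 8 × 10^3 cells/well settled 18 h at 37 °C, 5% CO2, then exposed to graded compound for 72 h. DMSO ≤0.25%. MTT viability read.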

[4] = tested on: PBL not stimulated with PHA; experiment: Cytotoxicity in noncancer cells, resting PBL; type: cell-based; details: Homo sapiens, 72 h, read-out: IC50 PBLresting
Method in brief: (§1)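 Peripheral blood lymphocytes from healthy donors isolated on a Lymphoprep gradient, washed, held overnight at 1.0 × 10^6 cells/mL in RPMI-1640 with 10% FBS. Nonadherent cells reseeded at 5 × 10^5 cells/mL. PHA-stimulated set received 2.5 μg/mL PHA; resting set had no PHA. Graded compound for 72 h; viability by MTT.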

[5] = tested on: PBL stimulated with PHA; experiment: Cytotoxicity in noncancer cells, PHA-stimulated PBL; type: cell-based; details: Homo sapiens, 72 h, read-out: IC50 PBLPHA
Method in brief: as §1

[6] = Body weight during in vivo antitumor treatment; set-up: species or system Balb/c mice; details: 3g at the higher dose (10 mg/kg ip)
[7] = tested on: Jurkat and HeLa cells; experiment: Flow cytometric analysis of cell cycle distribution; type: cell-based, human; details: for lowest concentration giving a rise in G2/M cells: 24 h treatment
Method in brief: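 5 × 10^5 HeLa or Jurkat cells exposed to graded compound concentrations for 24 h. Cells collected, fixed in ice-cold 70% ethanol, treated with lysis buffer containing RNase A and 0.1% Triton X-100, then stained with propidium iodide. DNA content measured by flow cytometry; phase distribution derived from DNA histograms.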

[8] = tested on: HUVECs; experiment: HUVEC motility; type: cell-based, human
Method in brief: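 Primary cord-vein HUVECs (passages 1–6) grown to confluence (1 × 10^5 seeded) on 0.1% collagen type I. Monolayer scratched with a pipet tip, washed with PBS, then exposed to test compound. Wells photographed at intervals (6 and 24 h). Wound width measured in four areas and compared with initial width. Three independent experiments; significance versus untreated control.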

[9] = tested on: HUVECs; experiment: Disruption of HUVEC capillary-like tubules on Matrigel; type: cell-based, human; details: 1 h or 3 h incubation
Method in brief: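 HUVECs isolated from umbilical cord veins, kept in M200 with low-serum growth supplement, and used at passages 1–6. Matrigel gelled 30 min at 37 °C, overlaid with 6 × 10^4 cells; tubules allowed to form for 6 h. Compound then added for 1 or 3 h. Five fields/well photographed at 10×. Image analysis quantified tubule length, mesh area/number, % area covered and branch points. Three independent experiments.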

[10] = tested on: chick embryo chorioallantoic membrane (CAM) blood vessels; experiment: CAM assay in fertilized chicken eggs; type: in vivo
[11] = tested on: BL6-B16 murine melanoma tumor blood vessels; experiment: Antivascular activity in vivo, CD31 vessel count in BL6-B16 melanoma; details: 30 mg/kg ip, 24 h, C57BL/6 mice, P < 0.05
Method in brief: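 Six-week-old C57BL/6 mice received 10^5 BL6-B16 melanoma cells in PBS subcutaneously in the dorsolateral flank. At 300 mm3 tumor volume, a single ip dose of 30 mg/kg in DMSO (50 μL) was given. Tumors excised 24 h later, OCT-embedded, frozen, cut into 4–5 μm cryosections. Stained with rat anti-mouse CD31 (1:200) and biotinylated anti-rat secondary. CD31+ vessels counted in 5 fields/section (40× objective); five mice/group.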

[12] = tested on: HeLa cells; experiment: Annexin-V/PI apoptosis assay; type: cell-based, human; details: 24 or 48 h
Method in brief: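 HeLa cells exposed to test compound for 24 or 48 h. Cells harvested and double-stained with annexin-V-FITC and PI. Surface phosphatidylserine exposure read by flow cytometry.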

[13] = tested on: HeLa cells; experiment: Mitochondrial membrane potential; type: cell-based, human; details: 24 or 48 h
Method in brief: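 HeLa cells exposed to compound for 24 or 48 h, then stained with H2-DCFDA for reactive oxygen species. Fluorescence read by flow cytometry. Parallel JC-1 staining assessed mitochondrial membrane potential. Three independent experiments.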

[14] = tested on: HeLa cells; experiment: Western blot analysis of caspases and Bcl-2 family proteins; type: cell-based, human; details: for Mcl-1 expression: 48 h, 100 and 250 nM
Method in brief: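 Treated HeLa cells washed in cold PBS and lysed on ice for 30 min. Lysates cleared at 15000g, 4 °C, for 10 min; protein measured by BCA. 10 μg protein resolved on 7.5–15% SDS-PAGE and transferred to PVDF. Membranes blocked in 5% BSA/Tween-PBS overnight at 4 °C. Primary antibodies (e.g., Mcl-1) applied 2 h at room temperature, then peroxidase secondary for 60 min; ECL detection. β-actin reprobe used as loading control.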

[15] = read-out: average IC50 over the seven cell lines
[16] = read-out: IC50 values range in the seven cell lines

**Q.** For `COc1ccc(/C=C\c2cc(OC)c(OC)c(OC)c2)cc1O` [CA-4, combretastatin A-4], which IC50 [1] is on record?
**A.** The IC50 was 5 ± 0.6 nM.

**Q.** With `COc1ccc(/C=C\c2cc(OC)c(OC)c(OC)c2)cc1OP(=O)([O-])[O-].[Na+].[Na+]` [CA-4P, combretastatin A-4 phosphate, reference compound] as the molecule, how does the “tumor growth inhibition vs control (significance)” value [2] read?
**A.** The value was “significant relative to the control”.

**Q.** For `COC(=O)c1oc2ccccc2c1Nc1cc(OC)c(OC)c(OC)c1` [Compound 3a, Methyl 3-[(3,4,5-Trimethoxyphenyl)amino]benzofuran-2-carboxylate], which IC50 [3, 15] is on record?
**A.** The IC50 was 3300 nM.

**Q.** Which IC50 [4] does the source give for `COC(=O)c1oc2cc(OC)ccc2c1Nc1cc(OC)c(OC)c(OC)c1` [Compound 3g, Methyl 3-(3,4,5-Trimethoxyphenylamino)-6-methoxybenzofuran-2-carboxylate] here?
**A.** Its IC50 is greater than 10 µM.

**Q.** And the IC50 [5]?
**A.** The IC50 was greater than 10 µM.

**Q.** What about the IC50 [3, 16] of the same molecule?
**A.** Its IC50 is 0.3 to 27 nM.

**Q.** What about the “tumor growth inhibition vs control (significance)” value [2] of the same molecule?
**A.** Its value is “did not reach statistical significance”.

**Q.** What about the “reduction in tumor growth compared with vehicle” value ([2]; 10 mg/kg intraperitoneally daily) of the same molecule?
**A.** Its value is 44.5%.

**Q.** And the “body weight change during treatment” value [6]?
**A.** The value was “only a small decrease in body weight”.

**Q.** And the “lowest concentration giving a rise in G2/M cells” value [7]?
**A.** Its value is 60 nM.

**Q.** And the “concentration with statistically significant arrest of HUVEC motility” value ([8]; 6 h incubation)?
**A.** Its value is 25 nM.

**Q.** What about the “concentration with highly significant arrest of HUVEC motility” value ([8]; after 24 h, lowest tested concentration) of the same molecule?
**A.** Its value is 5 nM.

**Q.** And the “HUVEC motility” value ([8]; scratch wound)?
**A.** Its value is “very efficient in arresting cell motility”.

**Q.** And the “effect on preformed HUVEC tubule-like network” value [9]?
**A.** The value was “clearly disrupted the network of HUVECs”.

**Q.** What about the “blood vessel number, compound alone” value ([10]; 100 pmol/egg, without FGF) of the same molecule?
**A.** Its value is “did not induce blood vessels to increase in number”.

**Q.** What about the “FGF-induced increase of blood vessels” value ([10]; FGF 100 ng/egg, even at 1 pmol/egg) of the same molecule?
**A.** The value was “strongly reduced”.

**Q.** What about the “reduction in number of CD31-positive tumor vessels” value [11] of the same molecule?
**A.** The value was “about 20%”.

**Q.** What about the “apoptosis (annexin-V)” value [12] of the same molecule?
**A.** The value was “accumulation of annexin-V positive cells”.

**Q.** What about the “ROS production (H2-DCFDA)” value [13] of the same molecule?
**A.** The value was “production of significant amounts of ROS”.

**Q.** And the “mitochondrial transmembrane potential (JC-1)” value [13]?
**A.** Its value is “time- and concentration-dependent increase in the proportion of cells with depolarized mitochondria”.

**Q.** And the “caspase activation (immunoblot)” value [14]?
**A.** The value was “activation of caspase-9 and caspase-3 in a time- and concentration-dependent manner”.

**Q.** What about the Mcl-1 expression [14] of the same molecule?
**A.** Its Mcl-1 expression is “strongly down-regulated”.

**Q.** Which results are given for `CCOC(=O)c1oc2cc(OC)ccc2c1Nc1cc(OC)c(OC)c(OC)c1` [Compound 3h, Ethyl 3-(3,4,5-Trimethoxyphenylamino)-6-methoxybenzofuran-2-carboxylate]?
**A.** IC50 [4]: > 10 µM; IC50 [3, 16]: 13 to 100 nM; IC50 [3, 15]: 34 nM; cells arrested in G2/M ([7]; 24 h, at higher concentrations): more than 70%; lowest concentration giving a rise in G2/M cells [7]: 60 nM; apoptosis (annexin-V) [12]: accumulation of annexin-V positive cells; ROS production (H2-DCFDA) [13]: production of significant amounts of ROS; mitochondrial transmembrane potential (JC-1) [13]: time- and concentration-dependent increase in the proportion of cells with depolarized mitochondria; caspase activation (immunoblot) [14]: activation of caspase-9 and caspase-3 in a time- and concentration-dependent manner; Mcl-1 expression [14]: strongly down-regulated

**Q.** Which IC50 [3, 15] does the source give for `COC(=O)c1oc2c(OC)cccc2c1Nc1cc(OC)c(OC)c(OC)c1` [Compound 3i, Methyl 3-(3,4,5-Trimethoxyphenylamino)-7-methoxybenzofuran-2-carboxylate] here?
**A.** The IC50 was 370 nM.

**Q.** For `CCOC(=O)c1oc2c(OC)cccc2c1Nc1cc(OC)c(OC)c(OC)c1` [Compound 3j, Ethyl 3-(3,4,5-Trimethoxyphenylamino)-7-methoxybenzofuran-2-carboxylate], which IC50 [3, 15] is on record?
**A.** Its IC50 is 670 nM.
